# Measurements taken from ChEMBL document CHEMBL1155646, “Kinmoonosides A-C, three new cytotoxic saponins from the fruits of Acacia concinna, a medicinal plant collected in myanmar” (2000).
# System: HT-1080
# Experiment: Cytotoxicity against human HT1080 cells by 3-(4,5-dimethylthiazol-2-yl)-[…] bromide assay
# Format: functional
# Conditions: read-out: ED50 (the source's name)
# Outline: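 Human HT-1080 fibrosarcoma cells were tested in a standard tetrazolium (MTT) viability assay following an earlier published protocol. Potency was reported as ED50, given in µg/mL and also converted to µM.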
row,Compound,EC50
1,CC1(C)C[C@H]2C3=CC[C@@H]4[C@@]5(C)CC[C@H](O[C@@H]6O[C@H](CO[C@@H]7OC[C@H](O)[C@H](O)[C@H]7O[C@@H]7OC[C@@H](O)[C@H](O)[C@H]7O)[C@@H](O)[C@H](O)[C@H]6O[C@@H]6O[C@H](CO)[C@@H](O)[C@H](O)[C@H]6O)C(C)(C)[C@@H]5CC[C@@]4(C)[C@]3(C)C[C@@H](O)[C@@]23C[C@@H]1OC3=O,> 100 µg/mL
2,C=CC(C)(O)CC/C=C(\CO)C(=O)O[C@H]1[C@H](O)[C@@H](O)[C@H](O[C@@](C)(C=C)CC/C=C(\CO)C(=O)O[C@H]2C[C@]3(C(=O)O[C@@H]4O[C@H](CO)[C@@H](O)[C@H](O)[C@H]4O[C@@H]4O[C@@H](C)[C@H](O[C@H]5O[C@@H](CO)[C@H](O)[C@H]5O)[C@@H](O[C@@H]5O[C@H](CO)[C@@H](O)[C@H](O)[C@H]5O)[C@H]4O)[C@H](O)C[C@]4(C)C(=CC[C@@H]5[C@@]6(C)CC[C@H](O[C@@H]7O[C@H](CO[C@@H]8OC[C@H](O)[C@H](O)[C@H]8O)[C@@H](O)[C@H](O)[C@H]7O[C@@H]7O[C@H](CO)[C@@H](O)[C@H](O)[C@H]7O)C(C)(C)[C@@H]6CC[C@]54C)[C@@H]3CC2(C)C)O[C@@H]1C (some centres undefined) [KINMOONOSIDES A],700 nM
3,CC1(C)C[C@H]2C3=CC[C@@H]4[C@@]5(C)CC[C@H](O[C@@H]6O[C@H](CO[C@@H]7OC[C@H](O)[C@H](O)[C@H]7O)[C@@H](O)[C@H](O)[C@H]6O[C@@H]6O[C@H](CO)[C@@H](O)[C@H](O)[C@H]6O)C(C)(C)[C@@H]5CC[C@@]4(C)[C@]3(C)C[C@@H](O)[C@@]2(C(=O)O)C[C@@H]1O,> 100 µg/mL
4,C=CC(C)(CC/C=C(\CO)C(=O)O)O[C@@H]1O[C@H](C)[C@@H](O)[C@H](O)[C@H]1O (some centres undefined),> 100 µg/mL
5,O=c1[nH]cc(F)c(=O)[nH]1 [FLUOROURACIL],8000 nM
6,C=CC(C)(CC/C=C(\C)C(=O)O)O[C@@H]1O[C@H](C)[C@@H](O)[C@H](O)[C@H]1O (mixture of isomers),> 100 µg/mL
7,C=CC(C)(O)CC/C=C(\C)C(=O)O (centres undefined) [MENTHIAFOLIC ACID],> 100 µg/mL
8,C=CC(C)(O)CC/C=C(\CO)C(=O)O[C@H]1[C@H](O)[C@@H](O)[C@H](O[C@](C)(C=C)CC/C=C(\CO)C(=O)O[C@H]2C[C@]3(C(=O)O[C@@H]4O[C@H](CO)[C@@H](O)[C@H](O)[C@H]4O[C@@H]4O[C@@H](C)[C@H](O[C@H]5O[C@@H](CO)[C@H](O)[C@H]5O)[C@@H](O[C@@H]5O[C@H](CO)[C@@H](O)[C@H](O)[C@H]5O)[C@H]4O)[C@H](O)C[C@]4(C)C(=CC[C@@H]5[C@@]6(C)CC[C@H](O[C@@H]7O[C@H](CO[C@@H]8OC[C@H](O)[C@H](O)[C@H]8O)[C@@H](O)[C@H](O)[C@H]7O[C@@H]7O[C@H](CO)[C@@H](O)[C@H](O)[C@H]7O)C(C)(C)[C@@H]6CC[C@]54C)[C@@H]3CC2(C)C)O[C@@H]1C (some centres undefined) [KINMOONOSIDE B],910 nM
9,CC(=O)N[C@H]1[C@H](O[C@H]2CC[C@]3(C)[C@H]4CC=C5[C@@H]6CC(C)(C)[C@@H](O)C[C@]6(C(=O)O)[C@H](O)C[C@@]5(C)[C@]4(C)CC[C@H]3C2(C)C)O[C@H](CO[C@@H]2OC[C@H](O)[C@H](O)[C@H]2O[C@@H]2OC[C@@H](O)[C@H](O)[C@H]2O)[C@@H](O)[C@@H]1O [PROSAPOGENIN 2],> 100 µg/mL
10,C=CC(C)(O)CC/C=C(\CO)C(=O)O[C@H]1C[C@]2(C(=O)O[C@@H]3O[C@H](CO)[C@@H](O)[C@H](O)[C@H]3O[C@@H]3O[C@@H](C)[C@H](O[C@H]4O[C@@H](CO)[C@H](O)[C@H]4O)[C@@H](O[C@@H]4O[C@H](CO)[C@@H](O)[C@H](O)[C@H]4O)[C@H]3O)[C@H](O)C[C@]3(C)C(=CC[C@@H]4[C@@]5(C)CC[C@H](O[C@@H]6O[C@H](CO[C@@H]7OC[C@H](O)[C@H](O)[C@H]7O)[C@@H](O)[C@H](O)[C@H]6O[C@@H]6O[C@H](CO)[C@@H](O)[C@H](O)[C@H]6O)C(C)(C)[C@@H]5CC[C@]43C)[C@@H]2CC1(C)C (some centres undefined),2830 nM
11,C=CC(C)(O)CC/C=C(\CO)C(=O)O[C@H]1[C@H](O)[C@@H](O)C(O)O[C@@H]1C (some centres undefined),> 100 µg/mL
12,C=CC1(C)CCC(C(CO)C(=O)O)O1 (centres undefined),> 100 µg/mL
13,C[C@H]1O[C@@H](OC[C@H]2O[C@@H](O[C@H]3CC[C@]4(C)[C@H]5CC=C6[C@@H]7CC(C)(C)[C@@H](O)C[C@]7(C(=O)O)[C@H](O)C[C@@]6(C)[C@]5(C)CC[C@H]4C3(C)C)[C@H](O[C@@H]3O[C@H](CO)[C@@H](O)[C@H](O)[C@H]3O)[C@@H](O)[C@@H]2O)[C@H](O[C@@H]2OC[C@@H](O)[C@H](O)[C@H]2O)[C@@H](O)[C@H]1O,> 100 µg/mL
14,CC(=O)N[C@H]1[C@H](O[C@H]2CC[C@]3(C)[C@H]4CC=C5[C@@H]6CC(C)(C)[C@@H](O)C[C@]6(C(=O)O)[C@H](O)C[C@@]5(C)[C@]4(C)CC[C@H]3C2(C)C)O[C@H](CO[C@@H]2OC[C@H](O)[C@H](O)[C@H]2O)[C@@H](O)[C@@H]1O,> 100 µg/mL
